# Measurements taken from ChEMBL document CHEMBL1132950, “Synthesis, structure, and antitumor activity of a novel tetranuclear titanium complex” (J Med Chem, 2000).
# Experiments:
# HEp-2 [1] = experiment: In vitro percentage of live HEP-2 cells after treatment at 100 uM; assay type: functional, cell-based; settings: Homo sapiens
# Summary of the method: (§1)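 Ti complex encapsulated in DPPC liposomes and diluted in 0.9% NaCl. It was added to monolayer cells grown in L-15 with 5% fetal calf serum, penicillin G and gentamicin at 37 °C and 100% humidity, then incubated 72 h at 37 °C. Cells were trypsinized and stained with 0.4% trypan blue, and live cells were counted in a Neubauer chamber. Viability is treated/control viable cells ×100. Five runs.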
# Mus musculus [2] = experiment: In vivo activity expressed as life span value of average treated / untreated CF-1 mice for 25.2/13 days (SEM value = 1.94); assay type: functional, organism-based
# Summary of the method: (§2)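 Female CF-1 mice (30–35 g, 5–8 weeks) received 10^6 TA-3 ascites cells ip. Three days later, daily ip injections of 0.1 mL DPPC-liposomal complex (1.5×10^-2 M in Ti complex, in 0.9% NaCl) began, each dose equal to 4.1 mg/kg, given for 1–5 consecutive days. Groups had 5–7 mice. Mean survival days are given as treated/untreated.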
# Mus musculus [3] = experiment: In vivo activity expressed as life span value of average treated / untreated CF-1 mice for 26/13 days (SEM value = 2); assay type: functional, organism-based; summary of the method: as §2
# Vero [4] = experiment: In vitro percentage of live Vero cells after treatment at 8 uM; assay type: functional, cell-based; settings: Chlorocebus sabaeus; summary of the method: as §1
# Mus musculus [5] = experiment: In vivo activity expressed as life span value of average treated / untreated AJ mice for 11.6/6 days (SEM value = 1.93); assay type: functional, organism-based
# Summary of the method: (§3)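 Female AJ mice (20–25 g, 5–8 weeks) received 10^6 TA-3 ascites cells ip. From day 3 they got 0.1 mL ip of liposomal complex (1.5×10^-2 M in Ti complex, 0.9% NaCl), each dose equal to 6.2 mg/kg, daily for 1–5 consecutive days. Groups had 5–7 animals. Survival days are given as treated/untreated.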
# Mus musculus [6] = experiment: In vivo activity expressed as life span value of average treated / untreated CF-1 mice for 20/13 days (SEM value = 1.54); assay type: functional, organism-based; summary of the method: as §2
# Vero [7] = experiment: In vitro percentage of live Vero cells after treatment at 500 uM; assay type: functional, cell-based; settings: Chlorocebus sabaeus; summary of the method: as §1
# Mus musculus [8] = experiment: In vivo activity expressed as life span value of average treated / untreated AJ mice for 9.6/6 days (SEM value = 1.55); assay type: functional, organism-based; settings: in the assay text read “9.3/6 days” for “9.6/6 days”; summary of the method: as §3
# Mus musculus [9] = experiment: In vivo activity expressed as life span value of average treated / untreated CF-1 mice for 25/13 days (SEM value = 1.92); assay type: functional, organism-based; summary of the method: as §2
# HEp-2 [10] = experiment: In vitro percentage of live HEP-2 cells after treatment at 80 uM; assay type: functional, cell-based; settings: Homo sapiens; summary of the method: as §1
# HEp-2 [11] = experiment: In vitro percentage of live HEP-2 cells after treatment at 500 uM; assay type: functional, cell-based; settings: Homo sapiens; summary of the method: as §1
# Mus musculus [12] = experiment: In vivo activity expressed as life span value of average treated / untreated AJ mice for 17.6/6 days (SEM value = 2.93); assay type: functional, organism-based; summary of the method: as §3
# Mus musculus [13] = experiment: In vivo activity expressed as life span value of average treated / untreated AJ mice for 15/6 days (SEM value = 2.54); assay type: functional, organism-based; summary of the method: as §3
# Vero [14] = experiment: In vitro percentage of live Vero cells after treatment at 80 uM; assay type: functional, cell-based; settings: Chlorocebus sabaeus; summary of the method: as §1
# HEp-2 [15] = experiment: In vitro percentage of live HEP-2 cells after treatment at 8 uM; assay type: functional, cell-based; settings: Homo sapiens; summary of the method: as §1
# Vero [16] = experiment: In vitro percentage of live Vero cells after treatment at 100 uM; assay type: functional, cell-based; settings: Chlorocebus sabaeus; summary of the method: as §1
# Mus musculus [17] = experiment: In vivo activity expressed as life span value of average treated / untreated AJ mice for 11.3/6 days (SEM value = 1.88); assay type: functional, organism-based; summary of the method: as §3
substance,measurement,setting,value
cyclo-Tetrakis[bis(1-phenyl-3-methyl-4-benzoylpyrazol-5-onato)-mu-oxotitanium(IV)],viability,HEp-2 [1],40.3%
same,T/C,Mus musculus [2],194%
same,T/C,Mus musculus [3],200%
same,viability,Vero [4],100%
same,T/C,Mus musculus [5],193%
same,T/C,Mus musculus [6],154%
same,viability,Vero [7],95.2%
same,T/C,Mus musculus [8],155%
same,T/C,Mus musculus [9],192%
same,viability,HEp-2 [10],77.4%
same,viability,HEp-2 [11],30%
same,T/C,Mus musculus [12],293%
same,T/C,Mus musculus [13],254%
same,viability,Vero [14],98.4%
same,viability,HEp-2 [15],77.4%
same,viability,Vero [16],97.1%
same,T/C,Mus musculus [17],188%
